≈ marks a conversion by molar mass, not a printed value.
Legend:
[1] = Ferric reducing antioxidant power; conditions: for % Inhibition, ferric reducing power: 240 µM, 700 nm
Outline: (§1)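 Absorbance read at 517 nm (DPPH), 230 nm (hydroxyl), 590 nm (superoxide), 546 nm (nitric oxide) and 700 nm (FRAP). FRAP measures the rise in absorbance from Fe3+→Fe2+ reduction with ferricyanide. IC50 taken from % inhibition vs concentration plots.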

[2] = target: bovine serum albumin (BSA) (Bos taurus, UniProt P02769); test: BSA binding assay by absorption titration
Sequence of bovine serum albumin (BSA) (P02769 25-607): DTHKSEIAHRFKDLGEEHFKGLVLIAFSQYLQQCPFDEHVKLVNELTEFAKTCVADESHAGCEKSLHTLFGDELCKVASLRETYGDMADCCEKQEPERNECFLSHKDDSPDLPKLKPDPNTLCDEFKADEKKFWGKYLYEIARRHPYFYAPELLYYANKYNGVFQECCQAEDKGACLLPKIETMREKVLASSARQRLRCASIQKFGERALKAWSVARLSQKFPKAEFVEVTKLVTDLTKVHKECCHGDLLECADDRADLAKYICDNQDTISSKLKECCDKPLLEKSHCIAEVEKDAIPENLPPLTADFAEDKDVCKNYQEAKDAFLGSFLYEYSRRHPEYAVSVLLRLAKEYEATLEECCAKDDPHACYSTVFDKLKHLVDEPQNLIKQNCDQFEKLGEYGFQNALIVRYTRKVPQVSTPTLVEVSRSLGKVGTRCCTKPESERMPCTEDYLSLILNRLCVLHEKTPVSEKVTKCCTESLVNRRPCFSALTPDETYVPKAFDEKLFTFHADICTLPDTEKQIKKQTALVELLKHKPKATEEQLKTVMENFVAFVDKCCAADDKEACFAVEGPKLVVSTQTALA

liver cancer (HepG2) = test: In vitro anticancer MTT assay; format: cell-based, human; conditions: 50% cell death following 72 h exposure
Outline: (§2)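 MTT viability: cells seeded at 1 × 10^5 per well and incubated 24 h at 37 °C, 5% CO2. Treated with test compound at 10–100 μg mL−1 (from DMSO). Medium removed, wells PBS-washed, RPMI-1640 plus MTT (5 mg mL−1 solution) added for 4 h at 37 °C. Formazan dissolved in DMSO, read at 570 nm. Triplicate wells; IC50 from % viability; cisplatin as reference.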

CT-DNA [3] = test: DNA binding by electronic absorption titration; conditions: Wolfe–Shimmer method; 298 K, pH 7.2
Outline: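 UV-Vis titration at a fixed complex concentration of 100 μM in 5 mM Tris–HCl/50 mM NaCl, pH 7.2, 25 °C. CT-DNA varied 0–150 μM, with [DNA] expressed in base pairs. Kb (Wolfe–Shimmer) taken as the slope-to-intercept ratio of [DNA]/(εa−εf) vs [DNA].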

CT-DNA [4] = test: Nuclease activity by gel electrophoresis in presence of H2O2; format: biochemical; conditions: CT-DNA + H2O2, agarose gel
Outline: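 Chemical nuclease assay: CT-DNA with test compound plus H2O2 in Tris–HCl buffer, pH 7.2. Products run on agar gel electrophoresis and imaged under a UV transilluminator. Band migration compared with a DNA + H2O2 control.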

Aspergillus niger = test: Kirby–Bauer agar disc diffusion; format: cell-based; conditions: for inhibition%: eqn (20)
Outline: (§3)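 Kirby–Bauer disc diffusion on Mueller–Hinton agar (pH 7.2, autoclaved 121 °C for 15 min, ~4 mm deep, held 2–8 °C for 24 h). Plates spread with 24 h cultures. 6 mm discs loaded with 20 μL of 100 μM test compound. Bacteria incubated at 37 °C for 48 h; fungi at 22 °C for 7 days. Clear-zone diameter measured by ruler; % inhibition by eqn (20) against 6 mm control.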

[5] = Hydroxyl radical scavenging assay; conditions: for % Inhibition, hydroxyl radical: 240 µM, 230 nm
Outline: as §1

CT-DNA [6] = test: DNA thermal denaturation by absorption; format: binding
Bacillus cereus = test: Kirby–Bauer agar disc diffusion; format: cell-based; conditions: for inhibition%: eqn (20)
Outline: as §3

breast (MCF-7) = test: In vitro anticancer MTT assay; format: cell-based, human; conditions: 50% cell death following 72 h exposure
Outline: as §2

Shigella flexneri = test: Kirby–Bauer agar disc diffusion; format: cell-based; conditions: for inhibition%: eqn (20)
Outline: as §3

Mucor indicus = test: Kirby–Bauer agar disc diffusion; format: cell-based; conditions: for inhibition%: eqn (20)
Outline: as §3

Pseudomonas aeruginosa = test: Kirby–Bauer agar disc diffusion; format: cell-based; conditions: for inhibition%: eqn (20)
Outline: as §3

[7] = Nitric oxide scavenging assay; conditions: for % Inhibition, nitric oxide: 240 µM, 546 nm
Outline: as §1

[8] = tested on: Chromobacterium violaceum; test: Kirby–Bauer agar disc diffusion; format: cell-based; conditions: for inhibition%: eqn (20)
Outline: as §3

Candida albicans = test: Kirby–Bauer agar disc diffusion; format: cell-based; conditions: for inhibition%: eqn (20)
Outline: as §3

human lung cancer (A549) = test: In vitro anticancer MTT assay; format: cell-based; conditions: 50% cell death following 72 h exposure
Outline: as §2

EB–DNA = test: Competitive binding
Outline: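 EB displacement fluorescence titration: CT-DNA 100 μM with EB in 50 mM Tris–HCl/1 mM NaCl buffer (pH 7.2), test compound 0–120 μM. Emission at 610 nm. KSV and Kq from Stern–Volmer (τ0 = 10^−8 s); Kass and n from log(F0−F)/F vs log[Q]; KLB from 1/(F0−F) vs 1/[Q]; KSC and n from Scatchard. Kapp from KEB[EB] = Kapp[compound] at 50% EB-fluorescence loss (KEB = 10^7 M−1, EB 50 μM).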

Escherichia coli = test: Kirby–Bauer agar disc diffusion; format: cell-based; conditions: for inhibition%: from zone diameter, eqn (20)
Outline: as §3

[9] = Superoxide scavenging assay; conditions: for % Inhibition, superoxide: 240 µM, 590 nm
Outline: as §1

Staphylococcus aureus = test: Kirby–Bauer agar disc diffusion; format: cell-based; conditions: for inhibition%: eqn (20)
Outline: as §3

[10] = tested on: Salmonella enteric serovar typhi; test: Kirby–Bauer agar disc diffusion; format: cell-based; conditions: for inhibition%: eqn (20)
Outline: as §3

[11] = tested on: normal human dermal fibroblast (NHDF); test: MTT assay on normal cells; format: cell-based; conditions: normal cell line; 50% cell death following 72 h exposure
Outline: as §2

[12] = DPPH radical scavenging assay; conditions: for % Inhibition, DPPH: 240 µM, 517 nm
Outline: as §1

[13] = C = (−)Chromobacterium violaceum
[14] = B = (−)Salmonella enteric serovar typhi

Which “% Inhibition, ferric reducing power” value [1] does the source give for Oc1ccc(Br)cc1C=NCCN1CCOCC1 [HL, 2-(-(2-morpholinoethylimino)methyl)-4-bromophenol] here?
The value was 54.29%.

And the “Chromism (%H), hyperchromism” value ([2]; BSA absorption, pH 7.2, 25 °C)?
Its value is 34.27%.

What about the “Δλ (nm), bound vs free” value ([2]; blue-shift of BSA band, pH 7.2, 25 °C) of the same compound?
The value was 02 nm.

What about the “Gibb's free energy change” value ([2]; from Kapp) of the same compound?
The value was -5.595 kcal/mol.

What about the “IC50 HepG2” value (liver cancer (HepG2)) of the same compound?
The value was 27.48 µg/mL (≈ 87.7 µM).

What about the “Kb, WS method (intrinsic DNA binding constant)” value (CT-DNA [3]) of the same compound?
Its value is 10000 M⁻¹.

And the DNA cleavage efficacy (CT-DNA [4])?
Its DNA cleavage efficacy is “inactive”.

And the “diameter of clear zone inhibition” value (Aspergillus niger; H = Aspergillus niger, 20 μL of 100 μM per disc, control 6 mm)?
Its value is 25 mm.

And the inhibition% (Aspergillus niger; H = Aspergillus niger)?
Its inhibition% is 76%.

And the “% Inhibition, hydroxyl radical” value [5]?
Its value is 51.78%.

And the “Binding constant Kr at 298 K” value (CT-DNA [6])?
Its value is 10038 M⁻¹.

What about the “diameter of clear zone inhibition” value (Bacillus cereus; G = (+)Bacillus cereus, 20 μL of 100 μM per disc, control 6 mm) of the same compound?
The value was 10 mm.

And the inhibition% (Bacillus cereus; G = (+)Bacillus cereus)?
Its inhibition% is 40%.

And the “IC50 MCF-7” value (breast (MCF-7))?
Its value is 26.67 µg/mL (≈ 85.2 µM).

What about the “diameter of clear zone inhibition” value (Shigella flexneri; E = (−)Shigella flexneri, 20 μL of 100 μM per disc, control 6 mm) of the same compound?
The value was 17 mm.

And the inhibition% (Shigella flexneri; E = (−)Shigella flexneri)?
The inhibition% was 65%.

What about the “diameter of clear zone inhibition” value (Mucor indicus; J = Mucor indicus, 20 μL of 100 μM per disc, control 6 mm) of the same compound?
The value was 17 mm.

And the inhibition% (Mucor indicus; J = Mucor indicus)?
Its inhibition% is 65%.

And the “diameter of clear zone inhibition” value (Pseudomonas aeruginosa; D = (−)Pseudomonas aeruginosa, 20 μL of 100 μM per disc, control 6 mm)?
The value was 12 mm.

What about the inhibition% (Pseudomonas aeruginosa; D = (−)Pseudomonas aeruginosa) of the same compound?
Its inhibition% is 50%.

What about the “% Inhibition, nitric oxide” value [7] of the same compound?
Its value is 50.20%.

And the “diameter of clear zone inhibition” value ([8]; C = (−)Chromobacterium violaceum, 20 μL of 100 μM per disc, control 6 mm)?
The value was 12 mm.

What about the inhibition% [8, 13] of the same compound?
Its inhibition% is 50%.

And the “diameter of clear zone inhibition” value (Candida albicans; I = Candida albicans, 20 μL of 100 μM per disc, control 6 mm)?
The value was 12 mm.

And the inhibition% (Candida albicans; I = Candida albicans)?
Its inhibition% is 50%.

What about the “IC50 A549” value (human lung cancer (A549)) of the same compound?
Its value is 31.74 µg/mL (≈ 101 µM).

What about the “KLB (Lineweaver–Burk binding constant)” value (EB–DNA) of the same compound?
Its value is 1498 M⁻¹.

What about the “KSV (Stern–Volmer binding constant), Method-I” value (EB–DNA) of the same compound?
Its value is 4658 M⁻¹.

What about the “Kass (association binding constant), Stern–Volmer Method-II” value (EB–DNA) of the same compound?
The value was 1924 M⁻¹.

What about the “Apparent binding constant Kapp” value (EB–DNA; KEB[EB] = Kapp[compound], 50% reduction of EB fluorescence) of the same compound?
The value was 269932 M⁻¹.

What about the “KSC (Scatchard binding constant)” value (EB–DNA; Scatchard analysis) of the same compound?
The value was 10942 M⁻¹.

What about the “diameter of clear zone inhibition” value (Escherichia coli; A = (−) Escherichia coli, 20 μL of 100 μM per disc, control (DMSO) = 6 mm) of the same compound?
Its value is 14 mm.

And the inhibition% (Escherichia coli; A = (−) Escherichia coli)?
The inhibition% was 57%.

And the “% Inhibition, superoxide” value [9]?
The value was 50.62%.

And the “diameter of clear zone inhibition” value (Staphylococcus aureus; F = (+)Staphylococcus aureus, 20 μL of 100 μM per disc, control 6 mm)?
Its value is 10 mm.

And the inhibition% (Staphylococcus aureus; F = (+)Staphylococcus aureus)?
The inhibition% was 40%.

What about the “diameter of clear zone inhibition” value ([10]; B = (−)Salmonella enteric serovar typhi, 20 μL of 100 μM per disc, control 6 mm) of the same compound?
The value was 12 mm.

And the inhibition% [10, 14]?
The inhibition% was 50%.

And the “IC50 NHDF” value [11]?
The value was 66.72 µg/mL (≈ 213 µM).

What about the “% Inhibition, DPPH” value [12] of the same compound?
Its value is 50.64%.

What does the source list for O=C1O[C@H]([C@@H](O)CO)C(O)=C1O [Ascorbic acid, ascorbic acid]?
% Inhibition, ferric reducing power [1]: 88.67%; IC50 ([1]; read-out: IC50, ferric reducing power): 160 µM; % Inhibition, hydroxyl radical [5]: 78.83%; IC50 ([5]; read-out: IC50, hydroxyl radical): 160 µM; % Inhibition, nitric oxide [7]: 72.73%; IC50 ([7]; read-out: IC50, nitric oxide): 200 µM; % Inhibition, superoxide [9]: 84.85%; IC50 ([9]; read-out: IC50, superoxide): 120 µM; % Inhibition, DPPH [12]: 82.75%; IC50 ([12]; read-out: IC50, DPPH): 80 µM

With [H]/N=C(/N)N[C@H]1[C@H](O)[C@@H](O)[C@H](O[C@@H]2O[C@@H](C)[C@](O)(C=O)[C@H]2O[C@@H]2O[C@@H](CO)[C@H](O)[C@@H](O)[C@@H]2NC)[C@@H](N/C(N)=N\[H])[C@@H]1O [Streptomycin, streptomycin] as the compound, how does the zone of inhibition at 100 µM (Bacillus cereus; Bacillus cereus, read-out: diameter of clear zone inhibition) read?
Its zone of inhibition at 100 µM is 21 mm.

What about the inhibition% (Bacillus cereus; G = (+)Bacillus cereus) of the same compound?
The inhibition% was 71%.

And the inhibition% (Shigella flexneri; E = (−)Shigella flexneri)?
The inhibition% was 76%.

And the zone of inhibition at 100 µM (Shigella flexneri; Shigella flexneri, read-out: diameter of clear zone inhibition)?
The zone of inhibition at 100 µM was 25 mm.

What about the inhibition% (Pseudomonas aeruginosa; D = (−)Pseudomonas aeruginosa) of the same compound?
The inhibition% was 71%.

What about the zone of inhibition at 100 µM (Pseudomonas aeruginosa; Pseudomonas aeruginosa, read-out: diameter of clear zone inhibition) of the same compound?
The zone of inhibition at 100 µM was 21 mm.

And the inhibition% [8, 13]?
Its inhibition% is 75%.

And the zone of inhibition at 100 µM ([8]; Chromobacterium violaceum, read-out: diameter of clear zone inhibition)?
The zone of inhibition at 100 µM was 24 mm.

And the inhibition% (Escherichia coli; A = (−) Escherichia coli)?
Its inhibition% is 75%.

And the zone of inhibition at 100 µM (Escherichia coli; Escherichia coli, read-out: diameter of clear zone inhibition)?
The zone of inhibition at 100 µM was 24 mm.

What about the inhibition% (Staphylococcus aureus; F = (+)Staphylococcus aureus) of the same compound?
The inhibition% was 71%.

And the zone of inhibition at 100 µM (Staphylococcus aureus; Staphylococcus aureus, read-out: diameter of clear zone inhibition)?
Its zone of inhibition at 100 µM is 21 mm.

What about the inhibition% [10, 14] of the same compound?
Its inhibition% is 77%.

What about the zone of inhibition at 100 µM ([10]; Salmonella, TYPHI, read-out: diameter of clear zone inhibition) of the same compound?
The zone of inhibition at 100 µM was 26 mm.

Which results are given for CC(=O)N1CCN(c2ccc(OCC3COC(Cn4ccnc4)(c4ccc(Cl)cc4Cl)O3)cc2)CC1 (stereo not shown) [Ketokonazole, ketokonazole]?
zone of inhibition at 100 µM (Aspergillus niger; Aspergillus niger, read-out: diameter of clear zone inhibition): 16 mm; inhibition% (Aspergillus niger; H = Aspergillus niger): 63%; inhibition% (Mucor indicus; J = Mucor indicus): 67%; zone of inhibition at 100 µM (Mucor indicus; Mucor indicus, read-out: diameter of clear zone inhibition): 18 mm; zone of inhibition at 100 µM (Candida albicans; Candida albicans, read-out: diameter of clear zone inhibition): 18 mm; inhibition% (Candida albicans; I = Candida albicans): 67%

— PMC9064050 (RSC Advances, 2019)
